Experimental data: ChEMBL document CHEMBL1152519, “Synthesis, structural activity-relationships, and biological evaluation of novel amide-based allosteric binding site antagonists in NR1A/NR2B N-methyl-D-aspartate receptors” (Bioorg Med Chem, 2009)

Columns and labels:
[1] = target: Glutamate NMDA receptor; Grin1/Grin2a (Rattus norvegicus) (UniProt P35439+Q00959); test: Antagonist activity at rat recombinant NR1/NR2A receptor expressed in Xenopus laevis oocytes assessed as inhibition of glutamate/glycine-induced current at 3 uM by two electrode voltage clamp method relative to control; assay type: functional, cell-based; conditions: Oocyte
Method in brief: (§1)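 Xenopus oocytes injected with NR1-1a (3–5 ng) plus NR2A, 2B, 2C or 2D cRNA (7–10 ng), kept at 15 °C. Voltage clamp at −40 mV. Responses to 50 μM glutamate + 30 μM glycine with 3 μM compound, as % of response without compound. NR2A oocytes pre-loaded with 50 μM BAPTA-AM. Mean ± SEM, 4–10 oocytes; paired t-test.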

[2] = target: Glutamate NMDA receptor; Grin1/Grin2b (Rattus norvegicus) (UniProt P35439+Q00960); test: Antagonist activity at rat recombinant NR1/NR2B receptor expressed in Xenopus laevis oocytes assessed as inhibition of glutamate/glycine-induced current at 3 uM by two electrode voltage clamp method relative to control; assay type: functional, cell-based; conditions: Oocyte; method in brief: as §1
[3] = target: Glutamate NMDA receptor; Grin1/Grin2c (Rattus norvegicus) (UniProt P35439+Q00961); test: Antagonist activity at rat recombinant NR1/NR2C receptor expressed in Xenopus laevis oocytes assessed as inhibition of glutamate/glycine-induced current at 3 uM by two electrode voltage clamp method relative to control; assay type: functional, cell-based; conditions: Oocyte; method in brief: as §1
[4] = target: Ionotropic glutamate receptor NMDA 1/2D (Rattus norvegicus) (UniProt P35439+Q62645); test: Antagonist activity at rat recombinant NR1/NR2D receptor expressed in Xenopus laevis oocytes assessed as inhibition of glutamate/glycine-induced current at 3 uM by two electrode voltage clamp method relative to control; assay type: functional, cell-based; conditions: Oocyte; method in brief: as §1
[5] = target: Glutamate receptor 1 (Rattus norvegicus) (UniProt P19490); test: Antagonist activity at rat recombinant GluR1 expressed in Xenopus laevis oocytes assessed as inhibition of glutamate-induced current at 3 uM by two electrode voltage clamp method relative to control; assay type: functional, cell-based; conditions: Oocyte
Method in brief: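 GluR1 homomers expressed from 5–10 ng cRNA in Xenopus oocytes. Clamped at −40 mV. Currents evoked by 100 μM glutamate with 3 μM compound, expressed as % of control without compound. Mean ± SEM, 4–10 oocytes; paired t-test.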

[6] = target: Glutamate receptor ionotropic, kainate 2 (Rattus norvegicus) (UniProt P42260); test: Antagonist activity at rat recombinant GluR6 expressed in Xenopus laevis oocytes assessed as inhibition of concanavalin A/glutamate-induced current at 3 uM by two electrode voltage clamp method relative to control; assay type: functional, cell-based; conditions: Oocyte
Method in brief: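 Oocytes expressing homomeric GluR6 (5–10 ng cRNA) pretreated 5 min with 10 μM concanavalin-A. Currents evoked by 100 μM glutamate at −40 mV, with or without 3 μM compound, and given as percent of control. Mean ± SEM of 4–10 oocytes; paired t-test.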

[7] = target: Glutamate NMDA receptor; GRIN1/GRIN2B (Homo sapiens, UniProt Q05586+Q13224); test: Antagonist activity at human recombinant NR1/NR2B receptor expressed in frog oocytes assessed as inhibition of glutamate/glycine-induced current by two electrode voltage clamp method; assay type: functional, cell-based, Oocyte
Method in brief: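 Human NR1/NR2B cRNA injected into Xenopus oocytes. Two-electrode voltage clamp at −40 mV, 23 °C, 2–7 d after injection. Glutamate/glycine (50–100 μM/30 μM) applied, then with 5–8 compound concentrations. Bath contains 10 μM EDTA; leak-corrected.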

[8] = target: Adrenergic receptor alpha-1 (Rattus norvegicus) (UniProt P15823+P23944+P43140); test: Displacement of [3H]prazosin from alpha1 adrenergic receptor in Wistar rat brain membrane at 3 uM; assay type: cell membranes
Method in brief: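 Wistar rat brain membranes. Percent displacement of 0.25 nM [3H]prazosin by 3 μM compound, run in duplicate.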

hERG (KCNH2) [9] = target: T1, hERG (KCNH2) (Homo sapiens, UniProt Q12809); test: Displacement of [3H]astemizole from human recombinant ERG expressed in HEK293 cells at 10 uM; assay type: cell-based; conditions: HEK293 cells expressing human recombinant ERG, probe [3H]astemizole, read-out: Activity
[10] = Selectivity ratio of IC50 for mouse NR1/NR2B receptor D101A mutant to IC50 for wild type rat NR1/NR2B receptor
MDCK [11] = test: Apparent permeability from apical to basolateral side of MDR1-expressing MDCK cells at 5 uM after 2 hrs by LC-MS/MS analysis; assay type: ADME, cell-based, Canis lupus familiaris; conditions: dog
Method in brief: (§2)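 MDR1-MDCK monolayers grown 7–11 days on Transwells. Compound at 5 μM in HBSS pH 7.4 (final DMSO ≤1%) added apically (A–B) or basally (B–A). Incubated 2 h at 37 °C; both compartments quantified by LC–MS/MS against a >4-point calibration. Papp given in ×10−6 cm/s; efflux ratio = B–A/A–B. Duplicates.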

MDCK [12] = test: Apparent permeability from basolateral to apical side of MDR1-expressing MDCK cells at 5 uM after 2 hrs by LC-MS/MS analysis; assay type: ADME, cell-based, Canis lupus familiaris; conditions: dog; method in brief: as §2
MDCK [13] = test: Efflux ratio of permeability from basolateral to apical over apical to basolateral side in MDR1-expressing MDCK cells at 5 uM after 2 hrs by LC-MS/MS analysis; assay type: ADME, cell-based, Canis lupus familiaris; conditions: dog
[14] = target: Glutamate receptor ionotropic, NMDA 2B (Rattus norvegicus, UniProt Q00960); test: Displacement of [3H]ifenprodil form NR2B receptor in Wistar rat cerebral cortex membrane; assay type: tissue-based
[15] = target: Voltage-gated inwardly rectifying potassium channel KCNH2 (Homo sapiens, UniProt Q12809); test: Displacement of [3H]astemizole from human recombinant ERG expressed in HEK293 cells; assay type: cell-based
hERG (KCNH2) [16] = target: T1, hERG (KCNH2); test: Displacement of [3H]astemizole from human recombinant ERG expressed in HEK293 cells at 3 uM; assay type: cell-based; conditions: HEK293 cells expressing human recombinant ERG, probe [3H]astemizole, read-out: Activity
Method in brief: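 Membranes from HEK293 cells expressing human hERG. Ligand 1.5 nM [3H]-astemizole; displacement at a single test-compound concentration, run in duplicate.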

Glutamate receptor 1 (Rattus norvegicus), sequence (P19490 whole entry): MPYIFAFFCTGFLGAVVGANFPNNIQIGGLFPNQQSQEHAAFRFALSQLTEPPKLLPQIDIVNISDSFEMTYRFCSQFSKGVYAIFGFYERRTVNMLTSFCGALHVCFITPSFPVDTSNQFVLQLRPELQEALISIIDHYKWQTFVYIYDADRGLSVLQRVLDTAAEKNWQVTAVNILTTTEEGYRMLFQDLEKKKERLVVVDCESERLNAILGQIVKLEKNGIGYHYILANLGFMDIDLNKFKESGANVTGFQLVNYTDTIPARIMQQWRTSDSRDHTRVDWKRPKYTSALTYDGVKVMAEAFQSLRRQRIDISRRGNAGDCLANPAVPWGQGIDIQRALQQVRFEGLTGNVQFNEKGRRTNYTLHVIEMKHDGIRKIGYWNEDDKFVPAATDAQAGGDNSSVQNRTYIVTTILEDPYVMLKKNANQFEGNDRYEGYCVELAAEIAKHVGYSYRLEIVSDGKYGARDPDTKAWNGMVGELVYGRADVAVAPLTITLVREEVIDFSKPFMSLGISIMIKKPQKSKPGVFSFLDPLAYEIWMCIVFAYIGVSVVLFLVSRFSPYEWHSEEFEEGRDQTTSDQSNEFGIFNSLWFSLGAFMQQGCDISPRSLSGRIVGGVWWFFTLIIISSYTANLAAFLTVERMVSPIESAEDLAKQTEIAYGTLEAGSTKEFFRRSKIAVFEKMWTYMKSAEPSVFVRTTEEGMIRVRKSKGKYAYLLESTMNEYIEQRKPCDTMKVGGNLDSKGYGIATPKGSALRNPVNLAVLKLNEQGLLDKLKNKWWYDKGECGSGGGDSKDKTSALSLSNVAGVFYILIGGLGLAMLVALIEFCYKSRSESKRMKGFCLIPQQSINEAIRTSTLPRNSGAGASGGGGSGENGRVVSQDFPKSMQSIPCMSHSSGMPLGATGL
Glutamate NMDA receptor; GRIN1/GRIN2B, sequence (Q13224 whole entry, other chains not shown): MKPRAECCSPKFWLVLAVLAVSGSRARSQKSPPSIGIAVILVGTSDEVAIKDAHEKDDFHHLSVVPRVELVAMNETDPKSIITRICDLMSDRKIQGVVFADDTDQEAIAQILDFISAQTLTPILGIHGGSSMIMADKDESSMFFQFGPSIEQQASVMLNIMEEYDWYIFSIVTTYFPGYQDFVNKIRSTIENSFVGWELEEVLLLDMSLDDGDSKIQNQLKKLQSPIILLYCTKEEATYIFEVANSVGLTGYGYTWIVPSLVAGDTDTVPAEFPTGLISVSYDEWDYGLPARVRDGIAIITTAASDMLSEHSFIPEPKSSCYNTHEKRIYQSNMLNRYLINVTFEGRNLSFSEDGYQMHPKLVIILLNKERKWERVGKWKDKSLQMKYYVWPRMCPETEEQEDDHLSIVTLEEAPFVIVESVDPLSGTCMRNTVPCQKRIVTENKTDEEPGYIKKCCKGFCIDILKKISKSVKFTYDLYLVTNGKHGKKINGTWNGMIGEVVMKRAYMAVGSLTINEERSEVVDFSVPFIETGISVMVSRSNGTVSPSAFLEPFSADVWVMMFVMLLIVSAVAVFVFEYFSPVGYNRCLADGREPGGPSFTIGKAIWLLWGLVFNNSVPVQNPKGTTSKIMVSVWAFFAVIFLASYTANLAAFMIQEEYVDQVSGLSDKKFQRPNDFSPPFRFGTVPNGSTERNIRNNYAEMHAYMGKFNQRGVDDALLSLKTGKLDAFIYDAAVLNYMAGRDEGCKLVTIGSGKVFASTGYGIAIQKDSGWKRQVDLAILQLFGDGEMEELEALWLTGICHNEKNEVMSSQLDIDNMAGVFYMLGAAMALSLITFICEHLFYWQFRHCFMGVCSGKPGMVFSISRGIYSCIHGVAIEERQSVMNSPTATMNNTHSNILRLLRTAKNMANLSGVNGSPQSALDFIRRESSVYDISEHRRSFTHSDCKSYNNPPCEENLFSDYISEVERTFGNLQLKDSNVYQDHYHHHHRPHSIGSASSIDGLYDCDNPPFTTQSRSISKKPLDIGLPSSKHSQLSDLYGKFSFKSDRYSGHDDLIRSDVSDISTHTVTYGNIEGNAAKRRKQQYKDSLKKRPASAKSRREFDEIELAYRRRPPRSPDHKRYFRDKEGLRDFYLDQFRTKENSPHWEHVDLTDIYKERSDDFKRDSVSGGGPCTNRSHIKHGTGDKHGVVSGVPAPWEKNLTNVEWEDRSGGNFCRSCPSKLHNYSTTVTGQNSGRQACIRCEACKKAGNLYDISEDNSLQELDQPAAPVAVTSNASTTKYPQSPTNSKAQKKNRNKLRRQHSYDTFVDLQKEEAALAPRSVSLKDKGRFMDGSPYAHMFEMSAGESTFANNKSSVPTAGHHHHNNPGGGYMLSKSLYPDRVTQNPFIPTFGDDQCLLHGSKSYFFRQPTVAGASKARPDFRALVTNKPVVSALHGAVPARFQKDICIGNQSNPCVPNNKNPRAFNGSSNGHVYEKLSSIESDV
T1 sequence (Q12809 whole entry): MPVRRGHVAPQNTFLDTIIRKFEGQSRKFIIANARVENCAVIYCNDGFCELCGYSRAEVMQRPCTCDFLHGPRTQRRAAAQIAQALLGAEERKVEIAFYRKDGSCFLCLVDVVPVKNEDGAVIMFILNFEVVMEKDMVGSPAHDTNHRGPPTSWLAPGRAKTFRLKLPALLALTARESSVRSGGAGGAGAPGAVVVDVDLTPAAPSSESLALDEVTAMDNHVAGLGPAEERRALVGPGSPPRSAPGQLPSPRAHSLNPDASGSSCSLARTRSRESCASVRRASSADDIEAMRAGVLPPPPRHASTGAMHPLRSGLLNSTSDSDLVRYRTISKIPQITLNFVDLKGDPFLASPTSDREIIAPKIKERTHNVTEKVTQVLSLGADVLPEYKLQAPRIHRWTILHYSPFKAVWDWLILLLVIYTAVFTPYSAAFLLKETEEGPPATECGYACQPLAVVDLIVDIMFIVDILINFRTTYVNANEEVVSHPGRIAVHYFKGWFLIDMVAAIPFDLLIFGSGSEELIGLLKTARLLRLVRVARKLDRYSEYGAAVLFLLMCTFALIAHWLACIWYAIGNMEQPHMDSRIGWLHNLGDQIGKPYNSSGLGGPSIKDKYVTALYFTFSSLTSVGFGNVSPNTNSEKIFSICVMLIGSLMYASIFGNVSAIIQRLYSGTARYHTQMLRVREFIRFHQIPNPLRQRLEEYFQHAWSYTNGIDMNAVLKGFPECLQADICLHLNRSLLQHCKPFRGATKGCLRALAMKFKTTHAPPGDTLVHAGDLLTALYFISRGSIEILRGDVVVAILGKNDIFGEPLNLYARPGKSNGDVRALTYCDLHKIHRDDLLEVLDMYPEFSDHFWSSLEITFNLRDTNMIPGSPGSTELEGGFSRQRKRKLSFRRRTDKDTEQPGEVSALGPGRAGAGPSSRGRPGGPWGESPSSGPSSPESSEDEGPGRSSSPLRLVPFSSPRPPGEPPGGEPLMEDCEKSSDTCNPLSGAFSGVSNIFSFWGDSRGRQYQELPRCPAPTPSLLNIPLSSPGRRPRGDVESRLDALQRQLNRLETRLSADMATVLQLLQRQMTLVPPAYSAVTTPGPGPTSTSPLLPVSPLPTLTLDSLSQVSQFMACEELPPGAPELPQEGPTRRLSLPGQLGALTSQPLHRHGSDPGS
Voltage-gated inwardly rectifying potassium channel KCNH2, sequence (Q12809 whole entry): as above

| % response [1] [%] | % response [2] [%] | % response [3] [%] | % response [4] [%] | % response [5] [%] | % response [6] [%] | IC50 [7] [nM] | Activity [8] [%] | Ratio IC50 [10] | Papp (MDCK [11]) [×10⁻⁶ cm/s] | Papp (MDCK [12]) [×10⁻⁶ cm/s] | Ratio (MDCK [13]) | Ki [14] [nM] | Structure (SMILES) | inhibition at 10 µM (hERG (KCNH2) [9]) [%] | Ki [15] [nM] | inhibition at 3 µM (hERG (KCNH2) [16]) [%] |
| --- | --- | --- | --- | --- | --- | --- | --- | --- | --- | --- | --- | --- | --- | --- | --- | --- |
| 106 | 44 | 97 | 95 | 100 | 98 | 4810 |  |  |  |  |  |  | CS(=O)(=O)Nc1ccc(CCC(=O)NNCCc2ccc(Cl)c(Cl)c2)cc1 |  |  |  |
| 97 | 21 | 96 | 92 | 100 | 100 | 380 | 11 |  |  |  |  |  | CS(=O)(=O)Nc1ccc(OCC(=O)NCCOc2ccc(Cl)c(Cl)c2)cc1 | 42 |  |  |
| 99 | 15 | 96 | 79 | 100 | 102 | 64 |  |  |  |  |  |  | CS(=O)(=O)Nc1ccc(OCC(=O)NCCCc2ccc(Cl)c(Cl)c2)cc1 | < 1 |  |  |
| 96 | 17 | 97 | 91 | 100 | 99 | 637 |  |  |  |  |  |  | CS(=O)(=O)Nc1ccc(CCCN2CCN(c3ccc(Cl)c(Cl)c3)C2=O)cc1 | 81 |  |  |
| 101 | 6 | 96 | 91 | 100 | 99 | 28 | 5 | 51 |  |  |  |  | CS(=O)(=O)Nc1ccc(CCC(=O)NNC(=O)Nc2ccc(Cl)c(Cl)c2)cc1 | 3 |  |  |
| 105 | 20 | 98 | 98 | 98 | 103 | 730 | 23 |  | 12.9 | 40.2 | 3.1 | 300 | CS(=O)(=O)Nc1ccc(OCCN2CCN(c3ccc(Cl)c(Cl)c3)C2=O)cc1 | 71 |  |  |
| 89 | 18 | 94 | 106 | 101 | 101 | 166 | 90 |  | 4.76 | 42.4 |  | 817 | CS(=O)(=O)Nc1ccc(OCC(=O)N2CCN(c3ccc(Cl)c(Cl)c3)CC2)cc1 | 93 |  |  |
| 108 | 21 | 94 | 95 | 97 | 98 | 1110 | 21 |  |  |  |  |  | CS(=O)(=O)Nc1ccc(OCCNCC(=O)Nc2ccc(Cl)c(Cl)c2)cc1 | 67 |  |  |
| 104 | 12 | 94 | 92 | 100 | 96 | 270 |  |  |  |  |  |  | CS(=O)(=O)Nc1ccc(CCC(=O)NNC(=S)Nc2ccc(Cl)c(Cl)c2)cc1 | 13 |  |  |
| 99 | 62 | 102 | 89 | 102 | 100 | 1860 |  |  |  |  |  |  | CS(=O)(=O)Nc1ccc(CCCC(=O)NCCc2ccc(Cl)c(Cl)c2)cc1 |  |  |  |
| 96 | 12 | 90 | 96 | 100 | 98 | 750 | 19 |  |  |  |  |  | CS(=O)(=O)Nc1ccc(CCC(=O)NCCCNc2ccc(Cl)c(Cl)c2)cc1 | 83 |  |  |
| 99 | 14 |  | 84 |  | 98 | 65 | 1 |  |  |  |  |  | CS(=O)(=O)Nc1ccc(CCC(=O)NCCNc2ccc(Cl)c(Cl)c2)cc1 |  |  |  |
| 96 | 21 | 95 | 96 | 101 | 94 | 362 | 5 |  |  |  |  |  | CS(=O)(=O)Nc1ccc(OCC(=O)NCCSc2ccc(Cl)c(Cl)c2)cc1 | 75 |  |  |
| 102 | 21 | 97 | 96 | 100 | 97 | 521 |  |  |  |  |  |  | CS(=O)(=O)Nc1ccc(CCC(=O)NNC(=O)c2ccc(Cl)c(Cl)c2)cc1 |  |  |  |
| 106 | 12 | 97 | 100 | 103 | 90 | 193 |  |  |  |  |  |  | CS(=O)(=O)Nc1ccc(OCC(=O)NCCCNc2ccc(Cl)c(Cl)c2)cc1 |  |  |  |
| 101 | 90 | 102 | 93 | 98 | 100 | 41800 |  |  |  |  |  |  | CS(=O)(=O)Nc1ccc(CCC(=O)NN2C(=O)c3cc(Cl)c(Cl)cc3C2=O)cc1 |  |  |  |
| 100 | 14 | 95 | 97 | 101 | 94 | 72 | 22 |  |  |  |  |  | CS(=O)(=O)Nc1ccc(OCC(=O)NC/C=C/c2ccc(Cl)c(Cl)c2)cc1 | 74 |  |  |

| Structure (SMILES) | % response [1] [%] | % response [2] [%] | % response [3] [%] | % response [4] [%] | % response [5] [%] | % response [6] [%] | IC50 [7] [nM] | Activity [8] [%] | Ratio IC50 [10] | Papp (MDCK [11]) [×10⁻⁶ cm/s] | Papp (MDCK [12]) [×10⁻⁶ cm/s] | Ratio (MDCK [13]) | Ki [14] [nM] | inhibition at 10 µM (hERG (KCNH2) [9]) [%] | Ki [15] [nM] | inhibition at 3 µM (hERG (KCNH2) [16]) [%] |
| --- | --- | --- | --- | --- | --- | --- | --- | --- | --- | --- | --- | --- | --- | --- | --- | --- |
| CS(=O)(=O)Nc1ccc(CCC(=O)NC/C=C/c2ccc(Cl)c(Cl)c2)cc1 | 99 | 18 | 95 | 88 | 104 | 100 | 50 | 16 |  |  |  |  |  |  | 3000 | 47 |
| CS(=O)(=O)Nc1ccc(CCC(=O)N2CCN(c3ccc(Cl)c(Cl)c3)CC2)cc1 | 103 | 48 | 100 | 97 | 104 | 101 | 3600 |  |  |  |  |  |  |  |  |  |
| CS(=O)(=O)Nc1ccc(OCCNCCNc2ccc(Cl)c(Cl)c2)cc1 | 91 | 17 | 100 | 100 | 101 | 98 | 39 | 49 |  |  |  |  |  | 97 | 300 |  |
| CS(=O)(=O)Nc1ccc(CCCNCCNc2ccc(Cl)c(Cl)c2)cc1 | 89 | 21 | 104 | 91 | 102 | 99 | 19 | 52 |  |  |  |  |  | > 98 | 14 |  |
